SENP8 block-1 – blocks the human protease SENP8; Q96LD8; purified SENP8, Z-RLRGG-aminoluciferin cleavage, luminescence; inhibition, % at 10 µM; 330,000 tested, 1.2% active; AID 2540; in the data active means inhibition above about 50%
SENP6 inh – SENP6 protease inhibition | 330,000 tested, 1.8% active | Recombinant SENP6 catalytic domain, aminoluciferin luminescence | inhibition, % at 10 µM | Q9GZR1;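 active means inhibition above about 50% at the single tested dose, limit read from the data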;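 further: plate controls were DMSO wells with enzyme for no effect and DMSO wells lacking enzyme for full effect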
SENP1 inh – inhibitors of human SENP1 SUMO protease catalytic domain; Q9P0U3; recombinant SENP1 catalytic domain, CyPet-SUMO1-YPet FRET cleavage; inhibition, % at 10 µM; 360,000 tested, 0.21% active; AID 624204;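 active means inhibition at least 30% at 10 µM, raw YFP signal under a set limit, fluorescence ratio 0.5 to 1.5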;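 further: 0% = enzyme with DMSO and 100% = no enzyme wells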
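System: Recombinant human SENP1 catalytic domain, His6-tagged | Incubation: Enzyme reaction for 50 min at room temperature, dark | Medium: Tris pH 8 with BME, BSA, NP40 and catalase | Also added: 25 nM SUMO1 FRET substrate | Compound: 10 µM single point, 0.5% DMSO | Measured by: FRET fluorescence in CFP and YFP emission channels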
SENP8 block-2 – blocks human SENP8 cleavage of Nedd8 substrate; Q96LD8; recombinant SENP8, Nedd8 substrate fluorescence; inhibition, % at 20 µM; 360,000 tested, 0.64% active; AID 602440; in the data active means inhibition mostly above about 40%, no sharp cut-off; inactive means mostly below about 27%
Platelet DG rel – modulates dense granule release in human platelets. human platelet-rich plasma, SFLLRN dense granule ATP release, luminescence. inhibition, %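 (compounds screened at 7.5 µM in platelet-rich plasma)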. 300,000 tested, 0.22% active. AID 1663;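 active means mean replicate score, as percent of positive control, at or above 50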
SENP7 block – blocks the human protease SENP7 | 330,000 tested, 1.5% active | inhibition, % at 5 µM | recombinant SENP7, Z-RLRGG-aminoluciferin luminescence, 40 min | Q9BQF6 | AID 434973;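 active means inhibition above about 50% at the single test dose, limit read from the data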;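 further: plate controls were DMSO with enzyme for no effect and no enzyme buffer wells for full effect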
Target sequence (Q9BQF6 706-1050 limits assumed): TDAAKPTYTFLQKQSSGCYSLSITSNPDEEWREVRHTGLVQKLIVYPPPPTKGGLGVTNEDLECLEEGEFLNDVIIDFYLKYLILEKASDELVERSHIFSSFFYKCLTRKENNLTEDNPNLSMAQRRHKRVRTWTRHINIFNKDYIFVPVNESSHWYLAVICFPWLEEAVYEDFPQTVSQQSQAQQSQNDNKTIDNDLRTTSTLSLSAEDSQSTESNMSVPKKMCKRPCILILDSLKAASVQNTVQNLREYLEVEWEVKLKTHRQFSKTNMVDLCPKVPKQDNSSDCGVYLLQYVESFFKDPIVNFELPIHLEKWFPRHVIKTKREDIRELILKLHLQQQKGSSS
* = called active by the depositor. The list is not random: actives were taken first. Their share in the collection is about 2.6%.

`COc1ccc(-c2cn3cccc(C)c3n2)cc1Br` gave SENP8 block-1 59*, SENP6 inh -9, SENP1 inh -1, SENP8 block-2 -60, Platelet DG rel 13 and SENP7 block 68*.
O=C1N(Cc2cccc(Cl)c2)C[C@@H]2C[C@@H](c3ccsc3)N3CCC[C@@]123 was read as SENP8 block-1 7, SENP6 inh -2, SENP1 inh -2, SENP8 block-2 5, Platelet DG rel 0 and SENP7 block -1.
`O=C(CN1CCN(S(=O)(=O)c2ccc(F)cc2)CC1)Nc1ccc(Cl)c(C(F)(F)F)c1` gave SENP8 block-1 -9, SENP6 inh -12, SENP1 inh 2, SENP8 block-2 18, Platelet DG rel -5 and SENP7 block -7.
Screening COc1ccc(CC(N)c2csc(NC(=O)c3cc(C(C)(C)C)nn3Cc3ccccc3)n2)cc1 (centres undefined) returned SENP1 inh -32 and SENP8 block-2 -53.
c1ccc2sc(SCc3ccc(-c4nnco4)cc3)nc2c1 was read as SENP8 block-1 89*, SENP6 inh 96*, SENP1 inh -1, SENP8 block-2 -9, Platelet DG rel 6 and SENP7 block 89*.
For CC1=NC(=O)C(N=Nc2ccccc2)N1c1ccccc1 (centres undefined) the results were SENP8 block-1 -6, SENP6 inh -10, SENP1 inh 2, SENP8 block-2 46*, Platelet DG rel 4 and SENP7 block 4.
Cc1n[nH]c(C)c1S(=O)(=O)N1CCC(C(=O)N2CCn3c2nc2ccccc23)CC1 was read as SENP8 block-1 -7, SENP6 inh -1, SENP1 inh 1, SENP8 block-2 0, Platelet DG rel -7 and SENP7 block 13.
`COc1cccc(C(C(=O)NC2CCCC2)N2CCN(c3cc(C)ccc3C)CC2)c1OC` (centres undefined) gave SENP1 inh 2 and SENP8 block-2 13.
`O=c1/c(=C\c2cc([N+](=O)[O-])cc([N+](=O)[O-])c2O)sc2nc3ccccc3n12` gave SENP8 block-1 2, SENP6 inh 15, SENP1 inh 91*, SENP8 block-2 17 and SENP7 block -9.
For c1csc(-c2ccc3ccccc3n2)c1 the results were SENP8 block-1 57*, SENP6 inh 76*, SENP1 inh -4, SENP8 block-2 -382, Platelet DG rel -23 and SENP7 block 80*.
`COc1ccc(N(C)C(=O)Nc2ccc3c(c2)nnn3C)cc1` gave SENP8 block-1 4, SENP6 inh -25, SENP1 inh 1, SENP8 block-2 -30, Platelet DG rel -3 and SENP7 block 0.
`Cc1nnc(N2CCC(C(=O)N3CCCCC3)CC2)c2nn(-c3ccc(Cl)cc3)c(C)c12` gave SENP8 block-1 -4, SENP6 inh -8, SENP1 inh 2, SENP8 block-2 -345, Platelet DG rel 6 and SENP7 block 14.
For COc1ccc(/C=C(\NC(=O)c2ccc([N+](=O)[O-])cc2)C(=O)NCCCn2ccnc2)cc1 the results were SENP8 block-1 7, SENP6 inh 11, SENP1 inh 0, SENP8 block-2 25, Platelet DG rel -2 and SENP7 block 5.
For O=C1NNC(c2ccccc2)=N/C1=C\c1ccccc1Cl the results were SENP1 inh 2 and SENP8 block-2 117*.
For c1ccc2c(c1)nnn1c3ccccc3nc21 the results were SENP8 block-1 86*, SENP6 inh 96*, Platelet DG rel 15 and SENP7 block 96*.
Screening Cc1ccc(C(=O)ONc2ccc(N=NC(=O)c3ccccc3O)cc2)cc1 returned SENP8 block-1 24, SENP6 inh 20, SENP1 inh 12, SENP8 block-2 32, Platelet DG rel 1 and SENP7 block -2.
Screening N/N=C(\Cc1cscn1)c1ccc(O)cc1O returned SENP8 block-1 -1, SENP6 inh 21, SENP1 inh 15, SENP8 block-2 10, Platelet DG rel 57* and SENP7 block -4.
For O=S(=O)(Nc1ccc(-c2nc3cccnc3s2)cc1)c1cc(F)ccc1F the results were SENP8 block-1 24, SENP6 inh 59*, SENP1 inh -122, SENP8 block-2 -443, Platelet DG rel -5 and SENP7 block -3.
`CCOC(=O)/C(N=Nc1ccc(F)cc1)=C(/O)c1ccc([N+](=O)[O-])cc1` gave SENP8 block-1 5, SENP6 inh -1, SENP1 inh -2, SENP8 block-2 43*, Platelet DG rel -2 and SENP7 block 9.

Screening results from PubChem.
